{
  "source": "paper PMC5075014",
  "about": "(Medicinal Chemistry Research, 2016)",
  "system": "MCF-7 (human breast cancer) cell line",
  "assay": "WST-1 assay, anticancer activity, breast cancer MCF-7",
  "type": "cell-based",
  "settings": "MCF-7 cell line",
  "how_it_was_run": "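Cells were grown at 37 °C under 5 % CO2 and seeded at 1 × 10^4 cells/well in DMEM with 10 % FCS, streptomycin and penicillin. They were exposed to the test compound at 0–100 μg/mL for 72 h, then given WST-1 for 1 h. Absorbance was read at 450 nm against a background control, with a 600 nm reference. Values are means of at least two independent experiments run in triplicate.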",
  "data": [
    {"smiles": "CN(C)CCCN1c2ccccc2Sc2cccnc21", "note": "[Prothipendyl, 10-dimethylaminopropyl-1-azaphenothiazine]", "values": [
      {"measurement": "times less active than the most active diazaphenothiazines", "result": "5-6 times"}
    ]}
  ]
}
